One may read the IC50 as the midpoint of a concentration-inhibition curve. The AUC is the area under the concentration-time curve, a measure of exposure. The efflux ratio is the permeability from basolateral to apical divided by that in the opposite direction, in the common usage.

The text below walks through data of ChEMBL document CHEMBL4371006, “Discovery of N-[4-(Quinolin-4-yloxy)phenyl]benzenesulfonamides as Novel AXL Kinase Inhibitors” (J Med Chem, 2018).

Bounds are passed on as bounds.

In data set [1] the target is T1, Proto-oncogene tyrosine-protein kinase Src (Homo sapiens, UniProt P12931). Briefly: Inhibition of SRC (unknown origin).
T1 sequence (P12931 2-536 limits assumed): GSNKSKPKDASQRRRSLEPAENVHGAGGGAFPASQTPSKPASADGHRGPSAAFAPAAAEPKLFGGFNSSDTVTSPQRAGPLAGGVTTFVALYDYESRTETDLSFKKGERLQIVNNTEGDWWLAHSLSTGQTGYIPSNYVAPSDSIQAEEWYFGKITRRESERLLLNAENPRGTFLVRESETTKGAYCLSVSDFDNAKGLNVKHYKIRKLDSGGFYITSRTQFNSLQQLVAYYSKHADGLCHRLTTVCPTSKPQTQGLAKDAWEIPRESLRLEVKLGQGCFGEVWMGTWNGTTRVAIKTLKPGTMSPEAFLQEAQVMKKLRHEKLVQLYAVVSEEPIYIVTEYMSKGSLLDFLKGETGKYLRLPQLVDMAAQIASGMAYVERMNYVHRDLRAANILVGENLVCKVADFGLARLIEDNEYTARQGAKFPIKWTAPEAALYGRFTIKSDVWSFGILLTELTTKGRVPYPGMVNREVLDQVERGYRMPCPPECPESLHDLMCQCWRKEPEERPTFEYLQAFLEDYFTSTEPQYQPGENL
Data set [2] addresses Tyrosine-protein kinase receptor UFO (Homo sapiens) (UniProt P30530). Briefly: Inhibition of AXL (unknown origin) using fluorescence labeled peptide as substrate at 10 uM by IMAP assay relative to control. In a few lines: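 IMAP fluorescence-polarization kinase assay at 10 µmol/L compound, run in triplicate by a contract lab. A fluorescently labeled substrate peptide is phosphorylated, then nanoparticles carrying trivalent metal bind the phosphopeptide and slow its rotation. Read-out is fluorescence polarization, expressed as percent inhibition.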

Data set [3] has as its system MDA-MB-231. Put plainly: Antimigratory activity against human MDA-MB-231 cells assessed as inhibition of large cell aggregate formation after 5 hrs by matrigel assay. The data set is classed as functional, cell-based. The following applies: MDA-MB-231, 5 h. In a few lines:
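MDA-MB-231 cells (7000/well) seeded on polymerized 3 mg/mL Matrigel (set ≥16 h at 37°C) in serum-free medium; inhibitor added at seeding, aggregates forming over 5 h.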

The target in data set [4] is T2, Aurora kinase A (Homo sapiens) (UniProt O14965).
T2 sequence (whole entry): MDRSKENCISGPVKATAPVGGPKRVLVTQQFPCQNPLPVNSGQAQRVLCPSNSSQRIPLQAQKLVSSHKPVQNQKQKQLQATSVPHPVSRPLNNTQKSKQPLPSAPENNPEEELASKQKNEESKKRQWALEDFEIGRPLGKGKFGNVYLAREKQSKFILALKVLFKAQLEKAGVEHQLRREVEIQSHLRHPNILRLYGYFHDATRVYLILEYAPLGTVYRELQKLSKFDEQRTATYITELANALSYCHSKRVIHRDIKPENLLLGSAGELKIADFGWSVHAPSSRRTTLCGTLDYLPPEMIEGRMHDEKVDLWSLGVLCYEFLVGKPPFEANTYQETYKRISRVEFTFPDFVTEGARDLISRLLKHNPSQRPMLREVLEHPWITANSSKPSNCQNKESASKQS
Put plainly: Inhibition of AurA (unknown origin) using biotinylated peptide as substrate at 10 uM by TR-FRET assay relative to control.

Data set [5] concerns the target Vascular endothelial growth factor receptor 2 (Homo sapiens) (UniProt P35968). Put plainly: Inhibition of VEGFR2 (unknown origin) using biotinylated peptide as substrate at 10 uM by TR-FRET assay relative to control. A general note: In TR-FRET formats the signal depends on donor and acceptor labels being close together.
Data set [6] addresses Platelet-derived growth factor receptor beta (Homo sapiens) (UniProt P09619). Put plainly: Inhibition of PDGFRbeta (unknown origin) using biotinylated peptide as substrate at 10 uM by TR-FRET assay relative to control.
Data set [7] addresses Hepatocyte growth factor receptor (Homo sapiens, UniProt P08581). Put plainly: Inhibition of c-MET (unknown origin).
Data set [8] can be described thus: Selectivity ratio of compound effect for anti-invasive activity against human MDA-MB-231 cells to IC50 for AXL (unknown origin) phosphorylation.
The target of data set [9] is T1, Proto-oncogene tyrosine-protein kinase Src. Put plainly: Inhibition of SRC (unknown origin) using biotinylated peptide as substrate at 10 uM by TR-FRET assay relative to control.
Data set [10] can be described thus: AUC (0 to tz) in mouse at 1 to 2 mg/kg, iv by LC/MS/MS analysis. Particulars: in vivo. Type of data set: ADME, organism-based. The method in brief: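 Male ICR mice (27 ± 5 g, n = 3) dosed iv via tail vein at 2 or 1 mg/kg in 30% PEG400/5% ethanol in water. Jugular blood (0.3 mL, heparin) sampled at set times over 24 h or more; plasma separated, acetonitrile-precipitated, drug quantified by LC/MS/MS; parameters from noncompartmental-type software estimation.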

Data set [11] in a line: Initial plasma concentration in mouse at 1 to 2 mg/kg, iv by LC/MS/MS analysis. Type of data set: ADME, organism-based. The method in brief:
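Male ICR mice (n = 3) dosed iv via the tail vein at 2 or 1 mg/kg in 30% PEG400 and 5% ethanol in water. Jugular blood was collected into heparin and the plasma separated. Plasma levels were measured by LC/MS/MS after acetonitrile precipitation, and parameters were derived by noncompartmental software.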

Data set [12] in a line: Efflux ratio of apparent permeability from basolateral to apical side over apical to basolateral side in human Caco2 cells at 10 uM after 2 hrs by LC-MS/MS analysis. Type of data set: ADME, cell-based. The following applies: Caco-2. In a few lines: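 Caco-2 monolayers differentiated 3 weeks, integrity checked by Lucifer yellow transport. Compound at 10 µM for 2 h; apical transport buffer (glucose, 10 mM HEPES, HBSS, pH 6.5, 100 µM Lucifer yellow), basolateral buffer pH 7.4. Papp = (dQ/dt)/C0A; efflux ratio = Papp(B→A)/Papp(A→B).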
Background: Passage across Caco-2 layers is used to estimate intestinal permeability.

Data set [13] is described as follows: Protein binding in human plasma. The following applies: read-out: PPB (converted). The data set is classed as ADME, cell-free.
For data set [14], the target named is Tyrosine-protein kinase Fyn (Homo sapiens, UniProt P06241). Put plainly: Binding affinity to FYN in SILAC-labeled human MDA-MB-231 cells lysate by mass spectrometry based kinAffinity assay. The data set is classed as subcellular. In a few lines: (§1)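 Chemical proteomics: MDA-MB-231 lysate bound to matrix of immobilized broad kinase inhibitors at several densities (BC50), then competed with increasing free compound (CC50); proteins quantified by mass spectrometry, Kd via Cheng-Prusoff. Two competition formats run in parallel to check equilibrium.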

For data set [15], the target named is Serine/threonine-protein kinase 3 (Homo sapiens, UniProt Q13188). Put plainly: Binding affinity to MST2 in SILAC-labeled human MDA-MB-231 cells lysate by mass spectrometry based kinAffinity assay. The data set is classed as subcellular. In a few lines:
(§2)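 MDA-MB-231 lysate applied to KinAffinity matrix of immobilized broadband kinase inhibitors at graded densities to obtain BC50 per target. Competition then run with increasing free compound to give CC50; Kd derived by Cheng-Prusoff. Two competition experiments in parallel to check equilibrium, one with lysate pre-incubated with compound before adding matrix. Quantitation by mass spectrometry.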

The target of data set [16] is Tyrosine-protein kinase CSK (Homo sapiens, UniProt P41240). Briefly: Binding affinity to CSK in SILAC-labeled human MDA-MB-231 cells lysate by mass spectrometry based kinAffinity assay. Type of data set: subcellular. In a few lines: as §1
For data set [17], the target named is Aurora kinase A (Homo sapiens, UniProt O14965). Put plainly: Binding affinity to AURKA in SILAC-labeled human MDA-MB-231 cells lysate by mass spectrometry based kinAffinity assay. Type of data set: subcellular. In a few lines: as §1
Data set [18] concerns the target Mitogen-activated protein kinase kinase kinase kinase 5 (Homo sapiens, UniProt Q9Y4K4). Put plainly: Binding affinity to MAP4K5 in SILAC-labeled human MDA-MB-231 cells lysate by mass spectrometry based kinAffinity assay. Type of data set: subcellular. The method in brief: as §1
Data set [19] addresses Mitogen-activated protein kinase kinase kinase 20 (Homo sapiens, UniProt Q9NYL2). Put plainly: Binding affinity to ZAK in SILAC-labeled human MDA-MB-231 cells lysate by mass spectrometry based kinAffinity assay. The data set is classed as subcellular. The method in brief: as §2
Data set [20] deals with MAP/microtubule affinity-regulating kinase 3 (Homo sapiens, UniProt P27448). Put plainly: Binding affinity to MARK3 in SILAC-labeled human MDA-MB-231 cells lysate by mass spectrometry based kinAffinity assay. Type of data set: subcellular. In a few lines:
as §1

Data set [21] addresses Serine/threonine-protein kinase PLK4 (Homo sapiens, UniProt O00444). Briefly: Binding affinity to PLK4 in SILAC-labeled human MDA-MB-231 cells lysate by mass spectrometry based kinAffinity assay. The data set is classed as subcellular. In a few lines:
as §2

Chain of Platelet-derived growth factor receptor beta (Homo sapiens) (P09619 whole entry): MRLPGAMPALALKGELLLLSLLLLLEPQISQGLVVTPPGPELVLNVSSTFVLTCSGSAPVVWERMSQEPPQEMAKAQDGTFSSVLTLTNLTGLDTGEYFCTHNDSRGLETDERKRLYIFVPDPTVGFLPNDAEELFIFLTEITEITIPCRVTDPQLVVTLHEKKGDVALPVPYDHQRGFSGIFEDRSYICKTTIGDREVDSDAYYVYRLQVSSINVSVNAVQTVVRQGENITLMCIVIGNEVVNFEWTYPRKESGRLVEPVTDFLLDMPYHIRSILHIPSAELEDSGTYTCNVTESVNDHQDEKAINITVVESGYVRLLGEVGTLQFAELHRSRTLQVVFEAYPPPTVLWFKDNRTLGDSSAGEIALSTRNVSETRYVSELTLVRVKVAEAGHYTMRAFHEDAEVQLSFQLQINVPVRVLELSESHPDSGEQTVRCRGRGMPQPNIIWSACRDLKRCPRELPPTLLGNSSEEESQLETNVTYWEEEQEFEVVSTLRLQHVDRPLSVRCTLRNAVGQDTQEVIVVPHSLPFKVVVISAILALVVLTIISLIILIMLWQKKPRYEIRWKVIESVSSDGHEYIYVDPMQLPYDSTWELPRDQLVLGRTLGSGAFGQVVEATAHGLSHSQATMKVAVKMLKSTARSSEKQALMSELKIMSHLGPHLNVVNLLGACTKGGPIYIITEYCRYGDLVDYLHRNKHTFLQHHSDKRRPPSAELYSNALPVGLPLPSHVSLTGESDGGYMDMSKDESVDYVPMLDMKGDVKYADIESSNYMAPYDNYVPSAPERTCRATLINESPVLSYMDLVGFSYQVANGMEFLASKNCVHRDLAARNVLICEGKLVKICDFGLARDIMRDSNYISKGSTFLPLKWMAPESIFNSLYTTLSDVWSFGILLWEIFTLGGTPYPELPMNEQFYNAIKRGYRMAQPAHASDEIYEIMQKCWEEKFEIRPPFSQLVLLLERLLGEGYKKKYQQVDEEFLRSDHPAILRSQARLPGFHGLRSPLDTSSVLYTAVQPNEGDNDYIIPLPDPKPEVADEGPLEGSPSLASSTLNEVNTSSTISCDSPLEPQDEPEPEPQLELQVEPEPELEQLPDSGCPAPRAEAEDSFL
Chain of Tyrosine-protein kinase receptor UFO (Homo sapiens) (P30530 whole entry): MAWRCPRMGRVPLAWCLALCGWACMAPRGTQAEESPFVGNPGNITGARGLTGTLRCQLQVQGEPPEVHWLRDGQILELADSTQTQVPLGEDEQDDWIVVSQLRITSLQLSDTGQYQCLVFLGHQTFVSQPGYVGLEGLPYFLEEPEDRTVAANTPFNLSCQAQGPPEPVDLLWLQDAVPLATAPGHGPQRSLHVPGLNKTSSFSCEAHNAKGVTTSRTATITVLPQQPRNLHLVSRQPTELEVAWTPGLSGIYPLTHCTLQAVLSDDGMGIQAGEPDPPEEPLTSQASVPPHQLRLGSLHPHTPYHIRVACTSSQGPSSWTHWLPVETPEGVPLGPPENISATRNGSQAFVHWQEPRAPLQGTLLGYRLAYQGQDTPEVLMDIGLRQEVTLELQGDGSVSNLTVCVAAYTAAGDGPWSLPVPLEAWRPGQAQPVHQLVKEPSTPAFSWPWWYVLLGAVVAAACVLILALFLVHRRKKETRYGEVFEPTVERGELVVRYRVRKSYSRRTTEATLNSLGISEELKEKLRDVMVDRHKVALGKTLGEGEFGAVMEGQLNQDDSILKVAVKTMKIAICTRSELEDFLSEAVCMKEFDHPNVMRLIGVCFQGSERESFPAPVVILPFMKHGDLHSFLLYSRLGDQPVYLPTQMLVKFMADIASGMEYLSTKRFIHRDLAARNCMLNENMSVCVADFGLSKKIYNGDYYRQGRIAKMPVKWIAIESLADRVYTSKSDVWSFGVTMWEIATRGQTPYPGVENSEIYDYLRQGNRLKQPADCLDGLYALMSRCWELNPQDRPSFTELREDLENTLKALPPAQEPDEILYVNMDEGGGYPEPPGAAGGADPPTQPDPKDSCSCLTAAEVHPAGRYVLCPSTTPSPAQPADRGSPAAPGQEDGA
Chain of Vascular endothelial growth factor receptor 2 (Homo sapiens) (P35968 whole entry): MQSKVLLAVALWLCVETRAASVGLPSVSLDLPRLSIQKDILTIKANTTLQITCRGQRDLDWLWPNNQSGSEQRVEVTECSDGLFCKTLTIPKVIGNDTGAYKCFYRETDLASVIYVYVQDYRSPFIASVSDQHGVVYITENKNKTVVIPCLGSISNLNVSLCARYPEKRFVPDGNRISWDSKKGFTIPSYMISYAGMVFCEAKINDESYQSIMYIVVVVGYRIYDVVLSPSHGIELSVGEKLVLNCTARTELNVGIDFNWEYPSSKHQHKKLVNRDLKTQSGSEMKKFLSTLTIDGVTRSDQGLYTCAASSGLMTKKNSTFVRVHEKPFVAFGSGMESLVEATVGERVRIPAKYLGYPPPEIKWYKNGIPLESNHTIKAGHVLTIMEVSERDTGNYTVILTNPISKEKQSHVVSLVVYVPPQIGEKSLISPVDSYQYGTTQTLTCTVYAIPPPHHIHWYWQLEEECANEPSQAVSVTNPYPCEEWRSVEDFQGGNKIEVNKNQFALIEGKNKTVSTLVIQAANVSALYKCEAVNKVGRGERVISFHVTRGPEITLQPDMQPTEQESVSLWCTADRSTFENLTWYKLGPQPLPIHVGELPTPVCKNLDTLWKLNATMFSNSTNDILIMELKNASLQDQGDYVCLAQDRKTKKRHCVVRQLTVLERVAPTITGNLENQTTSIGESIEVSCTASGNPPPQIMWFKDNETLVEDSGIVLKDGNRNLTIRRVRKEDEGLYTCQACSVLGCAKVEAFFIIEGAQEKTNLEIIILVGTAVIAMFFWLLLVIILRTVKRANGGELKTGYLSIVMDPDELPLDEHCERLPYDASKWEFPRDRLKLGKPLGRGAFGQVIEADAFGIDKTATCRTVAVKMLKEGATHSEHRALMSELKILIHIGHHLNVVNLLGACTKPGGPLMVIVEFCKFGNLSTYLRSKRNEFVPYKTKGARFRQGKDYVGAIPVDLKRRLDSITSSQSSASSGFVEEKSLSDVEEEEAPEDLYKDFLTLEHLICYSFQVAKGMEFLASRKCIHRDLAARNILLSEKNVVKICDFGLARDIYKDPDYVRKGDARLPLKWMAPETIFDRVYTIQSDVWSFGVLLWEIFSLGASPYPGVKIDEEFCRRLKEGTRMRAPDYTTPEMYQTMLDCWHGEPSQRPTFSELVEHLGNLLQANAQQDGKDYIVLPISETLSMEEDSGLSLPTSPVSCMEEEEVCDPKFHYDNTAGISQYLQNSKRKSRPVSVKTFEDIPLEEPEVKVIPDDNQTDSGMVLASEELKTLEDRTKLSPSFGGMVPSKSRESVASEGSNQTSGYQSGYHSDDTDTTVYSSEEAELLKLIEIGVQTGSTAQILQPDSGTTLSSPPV
Chain of Mitogen-activated protein kinase kinase kinase kinase 5 (Q9Y4K4 whole entry): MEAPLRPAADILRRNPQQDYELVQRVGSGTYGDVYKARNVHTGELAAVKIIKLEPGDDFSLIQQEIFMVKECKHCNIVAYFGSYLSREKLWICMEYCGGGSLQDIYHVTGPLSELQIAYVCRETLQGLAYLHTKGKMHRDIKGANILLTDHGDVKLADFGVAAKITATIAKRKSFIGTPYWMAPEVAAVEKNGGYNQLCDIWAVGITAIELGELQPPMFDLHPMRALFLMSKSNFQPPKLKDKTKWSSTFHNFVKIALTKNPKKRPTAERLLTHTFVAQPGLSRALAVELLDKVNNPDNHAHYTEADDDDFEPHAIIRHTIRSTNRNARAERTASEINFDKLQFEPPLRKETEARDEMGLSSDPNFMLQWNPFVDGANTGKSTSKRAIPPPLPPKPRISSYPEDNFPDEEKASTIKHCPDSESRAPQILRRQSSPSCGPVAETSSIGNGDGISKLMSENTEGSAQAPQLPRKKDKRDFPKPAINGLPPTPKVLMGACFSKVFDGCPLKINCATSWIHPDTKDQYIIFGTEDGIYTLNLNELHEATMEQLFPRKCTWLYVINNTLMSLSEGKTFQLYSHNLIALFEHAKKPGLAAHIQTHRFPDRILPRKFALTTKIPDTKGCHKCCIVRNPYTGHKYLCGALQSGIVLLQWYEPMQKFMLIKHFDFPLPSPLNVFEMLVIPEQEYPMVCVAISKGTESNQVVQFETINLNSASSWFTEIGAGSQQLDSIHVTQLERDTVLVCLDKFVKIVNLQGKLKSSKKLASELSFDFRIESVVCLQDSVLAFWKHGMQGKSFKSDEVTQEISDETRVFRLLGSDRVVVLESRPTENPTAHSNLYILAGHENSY

As for `COc1cc2c(Oc3ccc(NS(=O)(=O)c4ccccc4C(F)(F)F)cc3F)ccnc2cc1OCCCN1CCN(C)CC1`, the values for the 50% inhibitory concentration (IC50) in data set [1], in data set [3] and in data set [7] were 544 nM, 158 nM and 488 nM, respectively. The Efficacy in data set [2], in data set [4], in [5], in data set [6] and in data set [9] was 83 to 100% each time. In addition, the Selectivity ratio in data set [8] is reported as 2 - 6.

As to `COc1cc2c(Oc3ccc(NS(=O)(=O)c4cc(F)ccc4F)cc3F)ccnc2cc1OCCCN1CCCC(C)C1` (stereo not given), the IC50 in data set [1] came to 113 nM; in data set [3] it was 185 nM; in [7] it was 1310 nM. Besides, the Efficacy in [2], in data set [4], in [5], in [6] and in data set [9] was 83 to 100% in each case. The AUC in [10] came to 669 ng·h/mL. In addition, the C0 in data set [11] turned out to be 216 ng/mL. Further, the Selectivity ratio in data set [8] is given as 2 - 6. The efflux ratio at 2 h, 10 µM in data set [12] was determined as 6.6. Moreover, the fraction unbound in [13] is 0.015.

In the case of `COc1cc2c(Oc3ccc(NS(=O)(=O)c4c(F)cccc4F)cc3F)ccnc2cc1OCCCN1CCN(C)CC1`, the 50% inhibitory concentration (IC50) is 44 nM in data set [1], 156 nM in [3] and 127 nM in data set [7]. Moreover, the Efficacy in data set [2], in [4], in [5], in [6] and in data set [9] was 83 to 100% in each case. Also, the “Kd(free)” value in [14] was 38 nM; in data set [15] it was 5223 nM; in data set [16], 30 nM; in data set [17], 146 nM; in data set [18], 8 nM; in data set [19], 3210 nM. In addition, the results for the “Kd(free)” value in data set [20] and in data set [21] were 5622 nM and 48 nM, respectively. Also, the Selectivity ratio in data set [8] is 2 - 6.

In the case of `COc1cc2c(Oc3ccc(NS(=O)(=O)c4cc(F)ccc4F)cc3F)ccnc2cc1OCCCN1CCN(C)CC1`, the IC50 in [1] came to 88 nM; in [3], 158 nM; in data set [7], 358 nM. Besides, the Efficacy in [2], in [4], in [5], in data set [6] and in data set [9] was 83 to 100% in each case. Besides, the “Kd(free)” value in [14] was 64 nM; in [15], above 6454 nM; in [16], 270 nM; in [17], 847 nM; in data set [18], 24 nM; in data set [19] it was 1180 nM. The “Kd(free)” value in data set [20] was 3854 nM; in data set [21], 53 nM. The same compound displayed an exposure (AUC) in data set [10] of 1430 ng·h/mL. The compound further had a C0 in data set [11] of 310 ng/mL. Moreover, in data set [8], the Selectivity ratio was 2 - 6. Further, the efflux ratio at 2 h, 10 µM in data set [12] was found to be 2.3. Further, the fraction unbound in data set [13] was 0.009.
